Assay results reported in publication PMC12531995 (RSC Advances, 2025).
Marks after values point to notes of the source that are not given here.

What was measured:
[1] = test system: pilocarpine-induced seizures in mice; assay: Pilocarpine-induced seizure; format: in vivo
Procedure, shortened: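 Male mice, n = 10 per group. Vehicle (0.5% CMC) or test compound (20 mg kg−1) given orally 30 min before pilocarpine (300 mg kg−1, i.p.) to induce status epilepticus. Valproic acid reference was 300 mg kg−1 orally, 30 min prior. Non-epileptic controls got vehicle only. Scored latency to forelimb clonus (stage 3), severity at 30, 60, 90 and 120 min, and 24 h survival. Mean ± SD.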

[2] = test system: PTZ-induced seizures in mice; assay: Pentylenetetrazol; format: in vivo; conditions: Mus musculus, po, 24 h, read-out: 24 h mortality
Procedure, shortened: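 Mice were randomised into ten groups of ten. Animals were dosed orally, with 0.5% carboxymethyl cellulose as the negative-control vehicle. Seizures were then induced by intraperitoneal pentylenetetrazol at a convulsive dose of 85 mg kg−1.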

[3] = test system: carrageenan-induced paw edema in rats; conditions: cited from earlier work

Row | Structure (SMILES) | 24 h Survival ([1]; compounds 20 mg kg^−1, valproic acid 300 mg kg^−1 orally, mice n = 10) | Onset (latency to forelimb clonus, stage 3) ([1]; mice n = 10, compounds 20 mg kg^−1 orally, valproic acid 300 mg kg^−1 orally, 30 minutes before pilocarpine 300 mg kg^−1 i.p., mean ± SD) | Reduction of final seizure severity ([1]; vs pilocarpine group, 120 min) | mortality at 20 mg/kg [2] | Paw thickness difference, 1st hour ([3]; 1st hour post-carrageenan, oral, mean ± SD, n = 6) | Percentage of inhibition of paw thickness, 1st hour ([3]; 1st hour, vs carrageenan group) | Paw thickness difference, 2nd hour ([3]; 2nd hour post-carrageenan, oral, mean ± SD, n = 6) | Percentage of inhibition of paw thickness, 2nd hour ([3]; 2nd hour, vs carrageenan group) | Paw thickness difference, 3rd hour ([3]; 3rd hour post-carrageenan, oral, mean ± SD, n = 6) | Percentage of inhibition of paw thickness, 3rd hour ([3]; 3rd hour, vs carrageenan group) | Paw thickness difference, 4th hour ([3]; 4th hour post-carrageenan, oral, mean ± SD, n = 6) | Percentage of inhibition of paw thickness, 4th hour ([3]; 4th hour, vs carrageenan group) | Paw thickness difference, 5th hour ([3]; 5th hour post-carrageenan, oral, mean ± SD, n = 6) | Percentage of inhibition of paw thickness, 5th hour ([3]; 5th hour, vs carrageenan group) | weight gain (paw) ([3]; 5 hour mark) | Paw weight increase ([3]; right vs left paw, mean ± SD, n = 6)
1 | CCCC(CCC)C(=O)O [Valproic acid (VI), valproic acid] | 60% | 10.65 ± 0.52^a mins | 60% | 30% |  |  |  |  |  |  |  |  |  |  |  | 
2 | Cc1ccc(-c2cc(C(F)(F)F)nn2-c2ccc(S(N)(=O)=O)cc2)cc1 [Celecoxib] |  |  |  |  | 1.4 ± 0.38 mm | 29.31% | 2.36 ± 0.51 mm | 28.34% | 2.83 ± 0.43 mm | 33% | 3.01 ± 0.57 mm | 40.39% | 3.10 ± 0.23 mm | 41.65% | 68.15% | 29.95 ± 2.20^ab %
